In ChEMBL document CHEMBL4190232, “Isoflavones and Rotenoids from the Leaves of Millettia oblata ssp. teitensis” (J Nat Prod, 2017):
Activity calls are given as the source filed them. No cut-off for these calls is given here.

Legend:
B16 = assay: Cytotoxicity against mouse B16 cells assessed as reduction in cell viability by MTT assay; assay type: functional, cell-based
HepG2 = assay: Cytotoxicity against human HepG2 cells assessed as reduction in cell viability by MTT assay; assay type: functional, cell-based
[1] = system: Lewis lung carcinoma cell line; assay: Cytotoxicity against mouse LL/2 cells assessed as reduction in cell viability by MTT assay; assay type: functional, cell-based
[2] = Cytotoxicity against mouse C26 cells assessed as reduction in cell viability by MTT assay; assay type: functional, cell-based
Mus musculus = species: Mus musculus; assay: Inhibition of cap/HCV-mediated translation in mouse Krebs2 cell free extract expressing FF/HCV/IRES-Ren mRNA reporter transcript assessed as reduction in luciferase production at 20 uM after 60 mins; assay type: functional
How it was run: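 Compound stocks were 10 mM in DMSO, diluted to 200 μM in water, and tested at a final 20 μM in Krebs-2 translation extracts. The extracts were programmed with bicistronic Firefly–HCV IRES–Renilla luciferase mRNA. Reactions ran for 60 min at 30 °C, after which luciferase activities were measured.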

MDA-MB-231 = assay: Cytotoxicity against human MDA-MB-231 cells assessed as reduction in cell viability after 72 hrs by alamarBlue assay; assay type: functional, cell-based; conditions: MDA-MB-231, 72 h
How it was run: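 MDA-MB-231 cells grown in DMEM with 10% FBS, 2 mM L-glutamine, penicillin/streptomycin, 37 °C, 5% CO2. Seeded at 10⁴ cells/well, preincubated 24 h, then compound or DMSO vehicle (0.1% or 1.0% v/v) for 72 h. Viability by Alamar Blue, absorbance at 570 nm (600 nm reference), as % of vehicle control; six replicates, at least six independent experiments.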

| SMILES | inhibition (Mus musculus) | IC50 (MDA-MB-231) | further results |
| --- | --- | --- | --- |
| COc1cc2c(cc1OC)[C@]1(O)C(=O)c3ccc4c(c3O[C@@H]1CO2)C=CC(C)(C)O4 [TEPHROSIN] | inactive | – | IC50 (B16): 1.35 to 9.85 µM; IC50 (HepG2): 1.35 to 9.85 µM; IC50 [1]: 1.35 to 9.85 µM; IC50 [2]: 1.35 to 9.85 µM |
| COc1ccc2c(=O)c(-c3cc(OC)c4c(c3OC)OCO4)coc2c1 | inactive | 168 µM | – |
| COc1ccc2c(c1)O[C@@H]1COc3cc4c(cc3[C@@]1(O)C2=O)OCO4 | inactive | – | – |
| COc1cc2c(cc1OC)-c1c(oc3c4c(ccc3c1=O)OC(C)(C)C=C4)CO2 [DEHYDRODEGUELIN] | inactive | – | IC50 (B16): 0.56 to 16 µM; IC50 (HepG2): 0.56 to 16 µM; IC50 [1]: 0.56 to 16 µM; IC50 [2]: 0.56 to 16 µM |
| COc1cc2c(cc1-c1coc3c(CC=C(C)C)c(OC)c(OC)cc3c1=O)OCO2 | inactive | > 235 µM | – |
| CC(C)=CCOc1ccc2c(=O)c(-c3ccc4c(c3)OCO4)coc2c1 | inactive | 154 µM | – |
| COc1cc2occ(-c3cc4c(cc3OC)OCO4)c(=O)c2cc1OC | inactive | – | – |
| COc1cc2c(cc1-c1coc3cc(O)ccc3c1=O)OCO2 | inactive | – | – |
| COc1ccc2c(c1)O[C@@H]1COc3cc4c(cc3[C@]1(O)C2=O)OCO4 | inactive | – | – |
| COc1ccc2c(c1)O[C@@H]1COc3c(cc(OC)c4c3OCO4)[C@]1(O)C2=O | inactive | – | – |
| COc1ccc2c(c1)O[C@@H]1COc3cc(OC)c(OC)cc3[C@]1(O)C2=O | inactive | – | – |
| COc1ccc2c(c1)O[C@@H]1COc3cc(OC)c(OC)cc3[C@@H]1C2=O | inactive | – | – |
| COc1ccc(-c2coc3cc(OCC=C(C)C)ccc3c2=O)cc1 | inactive | 33.3 µM | – |
| COc1ccc2c(c1)O[C@@H]1COc3cc4c(cc3[C@@H]1C2=O)OCO4 | inactive | 93.8 µM | – |
